High-throughput results: PubChem BioAssay, The Scripps Research Institute Molecular Screening Center
Shown are actives, neighbours in structure and some others; about 3.1% of the full set was active somewhere.
UHRF1 binding: human UHRF1 methylated DNA binding inhibitors; UHRF1 binding to methylated oligo, TR-FRET; 370,000 compounds, 0.75% hits; Q96T88; inhibition, % at 4.4 µM; AID 687016; in the data active = inhibition above about 21%;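 note: UHRF1 SRA domain binding a hemimethylated CpG hairpin DNA probe; 0% = median of test compound wells and 100% = reference inhibitor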
RBBP9 inh: blocks human serine hydrolase RBBP9. O75884. recombinant RBBP9, FP-Rh probe fluorescence polarization. inhibition, % at 7.94 µM. 220,000 compounds, 0.2% hits. AID 1515;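 active = inhibition above the campaign mean of all tested compounds plus 3 SD, cut at about 14% in these data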;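 note: plate controls were DMSO wells with RBBP9 for no effect and wells lacking RBBP9 protein for full effect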
Target sequence (O75884 whole entry, looked up): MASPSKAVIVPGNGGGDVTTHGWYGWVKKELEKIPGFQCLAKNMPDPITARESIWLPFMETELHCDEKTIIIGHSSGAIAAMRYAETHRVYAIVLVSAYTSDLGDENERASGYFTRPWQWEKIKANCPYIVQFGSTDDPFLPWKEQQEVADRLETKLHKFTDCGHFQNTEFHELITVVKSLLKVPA
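Material: RBBP9 protein. Amount: RBBP9 at 2.5 µM in dispensed solution, before mixing. Schedule: 30 min then 45 min, 25 °C. Medium: Tris buffer pH 8.0, NaCl, Pluronic. Measured by: fluorescence polarization. Measure: percent inhibition from mP, scaled between DMSO and no-protein wells. Replication: one well per compound.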
LEDGF integ inh: blocks HIV-1 LEDGF/p75-dependent DNA integration; TR-FRET IN-LEDGF/p75 DNA integration, Eu/Cy5; inhibition, % at 3.7 µM; 370,000 compounds, 0.64% hits; AID 743269;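 active = inhibition above the screen-wide mean plus 3 SD, cut at about 13% in these data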;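 note: signal is the Cy5 over europium emission ratio at 671 and 618 nm; 0% = plate median of compound wells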
MBD2 inh: MBD2-methylated oligo binding inhibition. Q9UBB5. TR-FRET, MBD2 binding to methylated oligonucleotide. inhibition, % at 4.4 µM. 370,000 compounds, 0.31% hits. AID 686964; in the data active = inhibition above about 13%
Target sequence (Q9UBB5 whole entry, looked up): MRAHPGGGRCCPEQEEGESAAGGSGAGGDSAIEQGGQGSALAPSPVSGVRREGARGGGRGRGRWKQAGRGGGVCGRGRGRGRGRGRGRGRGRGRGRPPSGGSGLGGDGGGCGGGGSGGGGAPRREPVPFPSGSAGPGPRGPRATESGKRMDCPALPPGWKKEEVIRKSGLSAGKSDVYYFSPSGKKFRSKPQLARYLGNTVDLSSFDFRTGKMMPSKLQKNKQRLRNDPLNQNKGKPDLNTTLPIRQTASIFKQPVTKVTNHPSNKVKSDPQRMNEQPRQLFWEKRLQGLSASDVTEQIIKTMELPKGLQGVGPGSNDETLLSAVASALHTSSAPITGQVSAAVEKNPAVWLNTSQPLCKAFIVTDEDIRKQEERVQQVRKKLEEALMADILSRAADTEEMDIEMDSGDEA
PRMT1 inh: blocks human protein arginine methyltransferase 1; Q99873; recombinant PRMT1, activity-based probe fluorescence polarization; inhibition, % at 2.79 µM; 370,000 compounds, 1.3% hits; AID 652257;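 active = inhibition above about 21% made by adding two undisclosed values, limit read from the data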
ABHD5-PLIN5 inh: ABHD5-PLIN5 protein interaction inhibition; Split G. princeps luciferase complementation, luminescence, 4 h; inhibition, % at 4 µM; 360,000 compounds, 0.78% hits; Q00G26+Q8WTS1;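 active = inhibition above the mean inhibition across every tested compound plus 3 SD, cut at about 22% in these data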;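 note: 0% = DMSO only wells and the 100% control is not disclosed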
PRMT1 confirm: confirmation of human PRMT1 inhibitors; shares compounds with PRMT1 inh; recombinant His-PRMT1, activity-based probe fluorescence polarization; inhibition, % at 2.79 µM; 3,300 compounds, 42% hits;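 active = mean inhibition across replicates above the hit cutoff derived for the earlier primary screen, cut at about 22% in these data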
Starred values were filed as active, the others as inactive.

What do the screens show for `COc1ccc(CC(=O)N(Cc2ccccc2)c2ccccc2C(=O)Nc2cc(OC)ccc2OC)cc1`?
UHRF1 binding: 1; LEDGF integ inh: 4; MBD2 inh: -3; PRMT1 inh: 2

Results for c1ccc([C@H]2CN3C(=N2)Sc2ccccc23)cc1 ?
UHRF1 binding: 2; LEDGF integ inh: 0; MBD2 inh: 0; PRMT1 inh: 29*; ABHD5-PLIN5 inh: -4; PRMT1 confirm: 20

What do the screens show for `O=S(=O)(c1ccc(Cl)nc1)N1CCCc2ccccc21`?
UHRF1 binding: 0; RBBP9 inh: -6; LEDGF integ inh: -1; MBD2 inh: 6; PRMT1 inh: 0; ABHD5-PLIN5 inh: 0

How did CCSS(=O)(=O)c1cccc2cccnc12 do in these assays?
UHRF1 binding: -8; RBBP9 inh: -2; LEDGF integ inh: 0; MBD2 inh: 3; PRMT1 inh: 93*; ABHD5-PLIN5 inh: -13; PRMT1 confirm: 98*

What do the screens show for `Cc1cc(C)cc(C(=O)OCCCN(C)C2CN(Cc3cn(Cc4ccccc4C(F)(F)F)nn3)S(=O)(=O)C2)c1` (stereo not drawn)?
UHRF1 binding: 15; LEDGF integ inh: 3; MBD2 inh: 6; PRMT1 inh: 1

Results for O=C(Nc1ccc(Nc2ccccc2)cc1)c1ccc(Cl)c([N+](=O)[O-])c1 ?
UHRF1 binding: 3; LEDGF integ inh: -9; MBD2 inh: 6; PRMT1 inh: 1; ABHD5-PLIN5 inh: -7

How did COc1ccc(Cl)cc1NC(=O)CSc1sc2c(O)cc(=O)[nH]c2c1C#N do in these assays?
UHRF1 binding: 2; LEDGF integ inh: 7; MBD2 inh: 2; PRMT1 inh: 29*; ABHD5-PLIN5 inh: -7; PRMT1 confirm: 3

How did Cc1ccc2[nH]c(=O)c(CN(CCc3ccccc3)C(c3nnnn3Cc3ccco3)C(C)C)cc2c1 (stereo not drawn) do in these assays?
UHRF1 binding: -4; RBBP9 inh: -11; LEDGF integ inh: 10; MBD2 inh: -3; PRMT1 inh: 27*; ABHD5-PLIN5 inh: 9; PRMT1 confirm: 12

What do the screens show for `N#CCc1c(C#N)c(N)nc(Nc2ccccc2)c1C#N`?
UHRF1 binding: -2; RBBP9 inh: -12; LEDGF integ inh: -1; MBD2 inh: 3; PRMT1 inh: 40*; ABHD5-PLIN5 inh: 18; PRMT1 confirm: -1

Results for O=c1c2ccccc2nc(SCc2ccccc2)n1Cc1ccco1 ?
UHRF1 binding: 0; RBBP9 inh: -10; LEDGF integ inh: -3; MBD2 inh: 6; PRMT1 inh: 3; ABHD5-PLIN5 inh: 0

How did Cc1cc(Nc2cc(Cl)cc(Cl)c2)cc(=O)n1-c1cc(Cl)cc(Cl)c1 do in these assays?
UHRF1 binding: 1; LEDGF integ inh: 2; MBD2 inh: 2; PRMT1 inh: -1

How did CCOC(=O)c1ccc(N/C=C/C(=O)C(C)(C)C)cc1 do in these assays?
UHRF1 binding: -1; RBBP9 inh: -9; LEDGF integ inh: -5; MBD2 inh: 4; PRMT1 inh: 1; ABHD5-PLIN5 inh: -5

Results for FC(F)(F)c1ccccc1Cc1c(-c2ccco2)nc2ccc(Br)cn12 ?
UHRF1 binding: 18; LEDGF integ inh: 1; MBD2 inh: 0; PRMT1 inh: 36*; ABHD5-PLIN5 inh: 34*; PRMT1 confirm: 17

Results for CN1CCc2cccc3c2[C@H]1Cc1ccc(O)c(O)c1-3 ?
UHRF1 binding: 15; RBBP9 inh: 28*; LEDGF integ inh: 12; MBD2 inh: 4; PRMT1 inh: 86*; ABHD5-PLIN5 inh: -3; PRMT1 confirm: 38*

Results for O=S1(=O)C=CCN1Cc1cn(Cc2ccccc2)nn1 ?
UHRF1 binding: 4; LEDGF integ inh: 3; MBD2 inh: -4; PRMT1 inh: -2

What do the screens show for `CN(C)[C@@H]1CCN(c2ccc3c(c2)OCCCN(C2CC2)S3(=O)=O)C1`?
UHRF1 binding: 15; LEDGF integ inh: 1; MBD2 inh: 2; PRMT1 inh: 2

How did O=S1(=O)c2c(cccc2N2CC[C@H](O)C2)O[C@H]2CCN1C2 do in these assays?
UHRF1 binding: 2; LEDGF integ inh: -6; MBD2 inh: -5; PRMT1 inh: 6

How did Oc1c(C=Nc2cccc3cccnc23)sc2ccccc12 do in these assays?
UHRF1 binding: -13; RBBP9 inh: -2; LEDGF integ inh: 0; MBD2 inh: -15; PRMT1 inh: 31*; PRMT1 confirm: 32*

Results for O=C(N[C@H](C(=O)N1CCC[C@H]1C(=O)NC1CCCC1)C1CCCCC1)c1ccc(Cl)c(Cl)c1 ?
UHRF1 binding: 0; LEDGF integ inh: -2; MBD2 inh: -3; PRMT1 inh: 1

Results for COc1ccc(S(=O)(=O)N(C(=O)c2ccncc2)c2ccc3oc4c(c3c2)CCCC4)cc1 ?
UHRF1 binding: 0; RBBP9 inh: -4; LEDGF integ inh: -3; MBD2 inh: -1; PRMT1 inh: 2; ABHD5-PLIN5 inh: 8

How did COC(=O)c1ccc(N2C(=O)CC(SCCN)C2=O)cc1 (stereo not drawn) do in these assays?
UHRF1 binding: 3; RBBP9 inh: -4; LEDGF integ inh: 0; MBD2 inh: -6; PRMT1 inh: 11; ABHD5-PLIN5 inh: 0

What do the screens show for `O=C1C=CC(=Nc2ccc(F)cc2)O1`?
UHRF1 binding: -2; LEDGF integ inh: 3; MBD2 inh: 0; PRMT1 inh: 50*; ABHD5-PLIN5 inh: 11; PRMT1 confirm: 79*

What do the screens show for `CCOC(=O)c1ccc(NC(=O)CC2Sc3ncnn3C2=O)cc1` (stereo not drawn)?
UHRF1 binding: 2; RBBP9 inh: -9; LEDGF integ inh: 2; MBD2 inh: 1; PRMT1 inh: 55*; ABHD5-PLIN5 inh: 8; PRMT1 confirm: 69*

What do the screens show for `CC(C)c1ccc(N2CCN(C(=O)c3ccccc3NC(=O)/C=C\C(=O)O)CC2)cc1`?
UHRF1 binding: 1; RBBP9 inh: 0; LEDGF integ inh: 4; MBD2 inh: -2; PRMT1 inh: 17; ABHD5-PLIN5 inh: -1

What do the screens show for `COc1ccccc1NC(=O)CSC1=NC(=O)C(NC(C)=O)C(=O)N1` (stereo not drawn)?
UHRF1 binding: -4; RBBP9 inh: -8; LEDGF integ inh: -2; MBD2 inh: -6; PRMT1 inh: 25*; ABHD5-PLIN5 inh: -2; PRMT1 confirm: 9

What do the screens show for `Cc1ccc(NC(=O)CSc2ncc3ccccn23)cc1C`?
UHRF1 binding: 3; RBBP9 inh: -6; LEDGF integ inh: -1; MBD2 inh: 4; PRMT1 inh: 28*; ABHD5-PLIN5 inh: -3; PRMT1 confirm: 19

What do the screens show for `C=CCn1c(N)c(C(=O)OC(C)(C)C)c2nc3ccccc3nc21`?
UHRF1 binding: -10; RBBP9 inh: -2; LEDGF integ inh: 0; MBD2 inh: -6; PRMT1 inh: 2; ABHD5-PLIN5 inh: -13
